Assay results reported in ChEMBL document CHEMBL4190254, “Synthesis of sulfamoylbenzamide derivatives as HBV capsid assembly effector” (Eur J Med Chem, 2017).

Legend:
[1] = test system: Hepatitis B virus; test: Antiviral activity against HBV infected in human HepAD38 cells assessed as inhibition of viral replication at 10 uM by RT-PCR method relative to control; assay type: functional
Method in brief: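 HBV DNA replication in HepAD38 cells was quantified by RT-PCR following an earlier published method. Each compound was tested at a single 10 μM concentration. Results are % inhibition ± SD relative to the untreated control.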

[2] = test system: CCRF-CEM; test: Cytotoxicity against human CEM cells by CellTiter 96 non-radioactive cell proliferation colorimetric assay; assay type: cell-based; details: ccrf-cem
Method in brief: (§1)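 A CellTiter 96 colorimetric cell proliferation read-out was used in primary human PBM cells, CEM, Vero and HepG2 cells. CC50 is the concentration that inhibits cell growth by 50%.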

[3] = test system: HepG2; test: Cytotoxicity against human HepG2 cells by CellTiter 96 non-radioactive cell proliferation colorimetric assay; assay type: cell-based; method in brief: as §1
[4] = test system: PBMC; test: Cytotoxicity against human PBMC by CellTiter 96 non-radioactive cell proliferation colorimetric assay; assay type: cell-based; method in brief: as §1
[5] = test system: Vero; test: Cytotoxicity against African green monkey Vero cells by CellTiter 96 non-radioactive cell proliferation colorimetric assay; assay type: cell-based; details: chlorocebus sabaeus, vero; method in brief: as §1
[6] = test system: Hepatitis B virus; test: Antiviral activity against HBV infected in human HepAD38 cells assessed as reduction in viral replication by RT-PCR method; assay type: functional, organism-based
Method in brief: (§2)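 HBV DNA replication in HepAD38 cells was quantified by RT-PCR following an earlier published method, with data relative to the untreated control. EC50 (50% inhibition of HBV DNA replication) was derived by linear regression. Values are the mean ± SD of two or three replicates from 2 independent experiments.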

[7] = test system: Hepatitis B virus; test: Antiviral activity against HBV infected in human HepAD38 cells assessed as reduction in intracellular viral DNA level by RT-PCR method; assay type: functional, organism-based; method in brief: as §2
[8] = molecular target: Core antigen (Hepatitis B virus) (UniProt Q03732); test: Inhibition of capsid in HBV infected in human HepAD38 cells assessed as reduction in cccDNA formation by measuring reduction in HBe antigen secretion at 10 uM after 14 days by ELISA relative to control; assay type: cell-based
Core antigen (Hepatitis B virus), sequence (Q03732 as listed by the source): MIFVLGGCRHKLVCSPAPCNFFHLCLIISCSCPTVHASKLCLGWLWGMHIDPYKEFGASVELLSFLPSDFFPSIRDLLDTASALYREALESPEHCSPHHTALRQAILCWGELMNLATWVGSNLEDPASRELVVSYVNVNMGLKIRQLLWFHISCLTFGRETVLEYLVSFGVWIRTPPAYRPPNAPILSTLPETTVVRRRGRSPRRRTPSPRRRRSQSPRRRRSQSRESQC
Method in brief: (§3)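 HepAD38 cells, collagen-coated wells, DMEM/F12 with 10% heat-inactivated FBS. Tetracycline withdrawn 7 days to allow DNA synthesis and cccDNA formation; at day 7 tetracycline (0.3 μg/ml) plus compound re-added. Compound at 10 μM or 0.001–10 μM, medium and compound replenished every 5 days. Day-14 supernatant HBeAg by ELISA; EC50 by linear regression.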

[9] = test system: Hepatitis B virus; test: Antiviral activity against HBV infected in human HepAD38 cells assessed as reduction in intracellular viral DNA level at 10 uM by RT-PCR method relative to control; assay type: functional; parameters: scale not given: the % may be the effect or the level left
Method in brief: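 HepAD38 cells; intracellular HBV DNA quantified by RT-PCR, expressed relative to untreated control; single-point inhibition given as percent at 10 μM, mean ± SD of two or three replicates from 2 independent experiments.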

[10] = test system: Hepatitis B virus; test: Antiviral activity against HBV infected in human HepAD38 cells assessed as reduction in extracellular viral DNA level by RT-PCR method; assay type: functional, organism-based; method in brief: as §2
[11] = molecular target: Core antigen (Hepatitis B virus, UniProt Q03732); test: (§4) Inhibition of capsid in HBV infected in human HepAD38 cells assessed as reduction in tetracycline-induced cccDNA formation by measuring reduction in HBe antigen secretion after 14 days by ELISA; assay type: cell-based; method in brief: as §3
Core antigen, sequence (Q03732 whole entry): as the sequence (Q03732 as listed by the source) above

[12] = molecular target: Core antigen (Hepatitis B virus) (UniProt Q03732); test: as §4; assay type: cell-based; method in brief: as §3

Row | SMILES | EC50 [6] [µM] | EC90 [6] [µM] | inhibition at 10 µM [1] [%] | CC50 [2] [µM] | CC50 [3] [µM] | CC50 [4] [µM] | CC50 [5] [µM] | EC50 [7] [µM] | EC90 [7] [µM] | inhibition [8] [%] | Activity [9] [%] | EC50 [10] [µM] | EC90 [10] [µM] | EC50 [11] [µM] | EC90 [12] [µM]
1 | C=C1[C@H](CO)[C@@H](O)C[C@@H]1n1cnc2c(=O)[nH]c(N)nc21.O |  |  |  |  |  |  |  | ≤ 0.0001 | 0.009 | < 1 | 53 | 0.0007 | 0.1 | > 10 | 
2 | CC(C)OC(=O)[C@H](C)NS(=O)(=O)c1ccc(F)c(C(=O)Nc2ccc(F)c(F)c2)c1 | > 10 |  |  | 31.1 | 45.5 | > 100 | 13.1 |  |  |  |  |  |  |  | 
3 | CN(C1CCCC1)S(=O)(=O)c1ccc2c(c1)C(=O)N(c1ccc(F)c(F)c1)CC2 | > 10 |  |  | 36 | > 100 | 71.2 | > 100 |  |  |  |  |  |  |  | 
4 | COC(=O)[C@H](Cc1ccccc1)NS(=O)(=O)c1ccc(F)c(C(=O)Nc2ccc(F)c(F)c2)c1 | > 10 |  |  | 31.6 | 76.8 | > 100 | > 100 |  |  |  |  |  |  |  | 
5 | CN(C)S(=O)(=O)NS(=O)(=O)c1ccc(F)c(C(=O)Nc2ccc(F)c(F)c2)c1 | > 10 |  |  | > 100 | > 100 | > 100 | > 100 |  |  |  |  |  |  |  | 
6 | O=C(Nc1cc(S(=O)(=O)NC2CCCC2)ccc1F)c1ccc(F)c(F)c1 | ≥ 10 |  |  | 13.6 | > 100 | 81 | 87.5 |  |  |  |  |  |  |  | 
7 | CCOC(=O)[C@H](CC(C)C)NS(=O)(=O)c1ccc(F)c(C(=O)Nc2ccc(F)c(F)c2)c1 | > 10 |  |  | 10.8 | > 100 | 58.1 | 39.1 |  |  |  |  |  |  |  | 
8 | CS(=O)(=O)NS(=O)(=O)c1ccc(F)c(C(=O)Nc2ccc(F)c(F)c2)c1 | > 10 |  |  | > 100 | > 100 | > 100 | > 100 |  |  |  |  |  |  |  | 
9 | O=C1c2cc(S(=O)(=O)NC3CCCC3)ccc2CCCN1c1ccc(F)c(F)c1 | > 10 |  |  | 50.6 | > 100 | > 100 | > 100 |  |  |  |  |  |  |  | 
10 | O=C(Nc1ccc(F)c(F)c1)c1cc(NS(=O)(=O)C2CCCC2)ccc1F | 2.1 | 9.5 |  | 54.2 | > 100 | > 100 | 29.1 | 0.3 | 3.6 | 66 |  | 2.1 | 9.5 | 6 | > 10
11 | O=C(Nc1ccc(F)c(F)c1)c1cc(S(=O)(=O)NS(=O)(=O)c2ccc(F)c(F)c2)ccc1F | > 10 |  |  | > 100 | > 100 | > 100 | > 100 |  |  |  |  |  |  |  | 
12 | O=C(Nc1ccc(F)c(F)c1)c1cc(S(=O)(=O)N2CCCC2=O)ccc1F | > 10 |  |  | 37.8 | > 100 | > 100 | 39.6 |  |  |  |  |  |  |  | 
13 | O=C(NC1(c2ccc(F)c(F)c2)CC1)c1cc(S(=O)(=O)NC2CCCC2)ccc1F | > 10 |  |  | > 100 | > 100 | > 100 | 12.7 |  |  |  |  |  |  |  | 
14 | CN(C1CCCC1)S(=O)(=O)c1ccc2c(c1)C(=O)N(c1ccc(F)c(F)c1)CCC2 | > 10 |  |  | > 100 | > 100 | > 100 | > 100 |  |  |  |  |  |  |  | 
15 | CCOC(=O)C1=C(CN2CCOCC2)NC(c2nccs2)=NC1c1ccc(F)cc1Br (centres undefined) |  |  |  |  |  |  |  | < 0.01 | 0.05 |  | 82 | 0.2 | 1 |  | 1.9

Second part, led by results:

Row | EC50 [6] [µM] | EC90 [6] [µM] | SMILES | inhibition at 10 µM [1] [%] | CC50 [2] [µM] | CC50 [3] [µM] | CC50 [4] [µM] | CC50 [5] [µM] | EC50 [7] [µM] | EC90 [7] [µM] | inhibition [8] [%] | Activity [9] [%] | EC50 [10] [µM] | EC90 [10] [µM] | EC50 [11] [µM] | EC90 [12] [µM]
16 | 6.7 | > 10 | O=C(Nc1ccc(F)c(F)c1)c1cc(S(=O)(=O)N2CCC(F)(F)C2)ccc1F | 83 | 4.8 | > 100 | > 100 | 21.3 |  |  |  |  |  |  |  | 
17 | > 10 |  | O=C1c2cc(S(=O)(=O)NC3CCCC3)ccc2CCN1c1ccc(F)c(F)c1 |  | > 100 | > 100 | > 100 | > 100 |  |  |  |  |  |  |  | 
18 | > 10 |  | O=C(Nc1ccc(F)c(F)c1)c1cc(S(=O)(=O)NS(=O)(=O)C2CC2)ccc1F |  | > 100 | > 100 | > 100 | > 100 |  |  |  |  |  |  |  | 
19 | 2.7 | > 10 | O=C(Nc1ccc(F)c(F)c1)c1cc(S(=O)(=O)NOC2CCCC2)ccc1F | 82 | 6.4 | 26.4 | 13 | 5.8 |  |  |  |  |  |  |  | 
20 | 6.8 | 9.6 | CC(C)(NS(=O)(=O)c1ccc(F)c(C(=O)Nc2ccc(F)c(F)c2)c1)c1ccccc1 |  | 3.8 | 88.2 | > 100 | 39.4 |  |  |  |  |  |  |  | 
21 | 7.7 | ≥ 10 | CN(C1CCCC1)S(=O)(=O)c1ccc(F)c(C(=O)Nc2ccc(F)c(F)c2)c1 | 87 | 14.5 | 48.6 | 25.8 | 18.3 |  |  |  |  |  |  |  | 
22 | 9.2 | > 10 | O=C(Nc1ccc(F)c(F)c1)c1cc(S(=O)(=O)N2CC(F)(F)C(F)(F)C2)ccc1F | 59 | ≤ 1 | > 100 | > 100 | 9 |  |  |  |  |  |  |  | 
23 | 3.2 | 8.9 | O=C(Nc1ccc(F)c(F)c1)c1cc(S(=O)(=O)NC2CC2)ccc1F |  | 13.6 | 62.3 | 30.1 | 79.2 |  |  |  |  |  |  |  | 
24 | 4.5 | 9.4 | O=C(Nc1ccc(F)c(F)c1)c1cc(S(=O)(=O)N2CCC(F)(F)CC2)ccc1F |  | 10.3 | > 100 | > 100 | > 100 |  |  |  |  |  |  |  | 
25 | 4.6 | 10 | O=C(Nc1ccc(F)c(F)c1)c1cc(S(=O)(=O)N2CCC3CCCCC32)ccc1F (centres undefined) |  | 22.9 | > 100 | > 100 | 30.7 |  |  |  |  |  |  |  | 
26 | 7.7 | 9.3 | CC(NS(=O)(=O)c1ccc(F)c(C(=O)Nc2ccc(F)c(F)c2)c1)c1ccccc1 (centres undefined) |  | 3.6 | > 100 | > 100 | 68 |  |  |  |  |  |  |  | 
